Experimental findings from ChEMBL document CHEMBL1141882, “Synthesis and biological testing of purine derivatives as potential ATP-competitive kinase inhibitors” (J Med Chem, 2005) are described below.

The target in test [1] is Mitogen-activated protein kinase 14 (Homo sapiens) (UniProt Q16539). In words: Inhibition of human stress-activated protein kinase-2 alpha (p38 MAP-kinase) at 30 uM. Put shortly: (§1)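 Kinase activity assayed with ATP at 100 µM, deliberately higher than usual assay ATP levels because the inhibitors are assumed ATP-competitive. Results are reported as percent inhibition of each kinase.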

The target in test [2] is Mitogen-activated protein kinase 1 (Homo sapiens) (UniProt P28482). In words: Inhibition of human Mitogen-activated protein kinase 1 at 30 uM.
Test [3] deals with cAMP-dependent protein kinase (PKA) (Homo sapiens) (UniProt P22694+P17612+P22612). In words: Inhibition of human cAMP-dependent protein kinase (PKA). The test is classed as protein assay. Also noted: concentration or dose not given beside the values. As to conditions: concentration not given here.
Test [4] has as its target RAF proto-oncogene serine/threonine-protein kinase (Homo sapiens) (UniProt P04049). The experiment in a line: Inhibition of human RAF proto-oncogene serine/threonine-protein kinase at 30 uM. Put shortly:
as §1

The target in test [5] is Mitogen-activated protein kinase 1 (Homo sapiens) (UniProt P28482). In words: Inhibition of human Mitogen-activated protein kinase 2 at 30 uM. The method in brief:
as §1
Target sequence in this assay (P28482 whole entry): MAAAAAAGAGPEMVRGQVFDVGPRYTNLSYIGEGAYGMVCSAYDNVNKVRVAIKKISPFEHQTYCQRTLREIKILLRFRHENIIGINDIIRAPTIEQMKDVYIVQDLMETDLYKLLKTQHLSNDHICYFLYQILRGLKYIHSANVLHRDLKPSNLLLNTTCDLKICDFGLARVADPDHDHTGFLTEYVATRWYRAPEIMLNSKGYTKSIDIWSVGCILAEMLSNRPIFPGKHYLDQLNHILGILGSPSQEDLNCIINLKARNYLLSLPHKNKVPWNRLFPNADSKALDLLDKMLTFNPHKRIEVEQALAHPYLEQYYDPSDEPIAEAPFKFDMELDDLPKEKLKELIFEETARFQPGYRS

The target in test [6] is Mitogen-activated protein kinase 8 (Homo sapiens) (UniProt P45983). In words: Inhibition of human c-Jun N-terminal kinase-1 alpha-1 at 30 uM. Put shortly: as §1
Test [7] addresses Mitogen-activated protein kinase 9 (Homo sapiens) (UniProt P45984). The experiment in a line: Inhibition of human c-Jun N-terminal kinase-2 alpha-2 at 30 uM. The method in brief: as §1
Test [8] has as its target Protein kinase C alpha type (Homo sapiens) (UniProt P17252). In words: Inhibition of human Protein kinase C alpha. Particulars: concentration not given here. Also noted: concentration or dose not given beside the values.
In test [9] the target is Glycogen synthase kinase-3 beta (Homo sapiens) (UniProt P49841). The experiment in a line: Inhibition of human Glycogen synthase kinase-3 beta at 30 uM. Put shortly:
as §1

For test [10], the target named is Mitogen-activated protein kinase 10 (Rattus norvegicus) (UniProt P49187). In words: Inhibition of rat c-Jun N-terminal kinase-3 at 30 uM. The method in brief: as §1
Test [11] has as its target Tyrosine-protein kinase Lck (Homo sapiens) (UniProt P06239). The experiment in a line: Inhibition of human lymphocyte protein tyrosine kinase Lck at 30 uM. Put shortly: as §1
Test [12] addresses Dual specificity mitogen-activated protein kinase kinase 1 (Homo sapiens) (UniProt Q02750). In words: Inhibition of human Mitogen activated protein kinase kinase 1 (MEK1) at 30 uM. Put shortly: as §1
The target of test [13] is Rho-associated protein kinase 2 (Homo sapiens) (UniProt O75116). In words: Inhibition of human Rho-dependent protein kinase-II at 30 uM.
Test [14] concerns the target RAC-alpha serine/threonine-protein kinase (Homo sapiens) (UniProt P31749). In words: Inhibition of human Protein kinase B alpha at 30 uM. The method in brief: as §1
Test [15] has as its target Ca2+/calmodulin-dependent protein kinase II (CaM kinase II) (Rattus norvegicus) (UniProt P11275+P08413+P15791+P11730). In words: Inhibition of rat Calcium/calmodulin-dependent protein kinase type II at 30 uM. The test is classed as protein assay. The method in brief:
as §1

The structures appear in SMILES notation.

Mitogen-activated protein kinase 9 (Homo sapiens), sequence (P45984 whole entry, looked up): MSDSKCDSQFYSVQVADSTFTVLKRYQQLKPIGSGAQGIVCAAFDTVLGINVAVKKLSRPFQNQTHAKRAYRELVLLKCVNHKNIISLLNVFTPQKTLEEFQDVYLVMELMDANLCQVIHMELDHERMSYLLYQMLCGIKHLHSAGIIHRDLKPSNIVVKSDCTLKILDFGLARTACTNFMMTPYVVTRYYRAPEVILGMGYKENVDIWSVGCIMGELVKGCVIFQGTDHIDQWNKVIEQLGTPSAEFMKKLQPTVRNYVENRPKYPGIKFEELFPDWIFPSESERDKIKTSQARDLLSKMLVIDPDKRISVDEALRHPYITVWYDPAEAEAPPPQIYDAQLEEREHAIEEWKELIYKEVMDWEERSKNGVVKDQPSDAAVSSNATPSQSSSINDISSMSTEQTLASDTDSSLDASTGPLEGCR
RAF proto-oncogene serine/threonine-protein kinase (Homo sapiens), sequence (P04049 whole entry): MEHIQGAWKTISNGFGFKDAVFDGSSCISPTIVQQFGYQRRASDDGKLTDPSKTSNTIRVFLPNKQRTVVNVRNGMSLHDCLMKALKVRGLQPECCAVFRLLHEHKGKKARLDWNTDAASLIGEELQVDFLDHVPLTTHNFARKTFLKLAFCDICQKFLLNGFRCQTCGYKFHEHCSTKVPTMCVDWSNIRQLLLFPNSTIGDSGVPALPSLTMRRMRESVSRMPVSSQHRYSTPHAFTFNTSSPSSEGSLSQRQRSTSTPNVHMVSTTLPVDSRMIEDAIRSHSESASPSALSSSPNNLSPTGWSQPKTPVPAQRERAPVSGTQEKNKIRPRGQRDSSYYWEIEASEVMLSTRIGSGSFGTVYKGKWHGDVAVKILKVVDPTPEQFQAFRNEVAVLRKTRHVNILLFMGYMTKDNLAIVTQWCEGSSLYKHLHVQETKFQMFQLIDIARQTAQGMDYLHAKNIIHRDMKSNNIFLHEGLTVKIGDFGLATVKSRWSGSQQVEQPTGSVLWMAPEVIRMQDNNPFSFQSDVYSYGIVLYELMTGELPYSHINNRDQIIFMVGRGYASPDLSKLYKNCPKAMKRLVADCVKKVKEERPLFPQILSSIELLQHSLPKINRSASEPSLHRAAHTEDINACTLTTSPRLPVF
Glycogen synthase kinase-3 beta (Homo sapiens), sequence (P49841 whole entry, looked up): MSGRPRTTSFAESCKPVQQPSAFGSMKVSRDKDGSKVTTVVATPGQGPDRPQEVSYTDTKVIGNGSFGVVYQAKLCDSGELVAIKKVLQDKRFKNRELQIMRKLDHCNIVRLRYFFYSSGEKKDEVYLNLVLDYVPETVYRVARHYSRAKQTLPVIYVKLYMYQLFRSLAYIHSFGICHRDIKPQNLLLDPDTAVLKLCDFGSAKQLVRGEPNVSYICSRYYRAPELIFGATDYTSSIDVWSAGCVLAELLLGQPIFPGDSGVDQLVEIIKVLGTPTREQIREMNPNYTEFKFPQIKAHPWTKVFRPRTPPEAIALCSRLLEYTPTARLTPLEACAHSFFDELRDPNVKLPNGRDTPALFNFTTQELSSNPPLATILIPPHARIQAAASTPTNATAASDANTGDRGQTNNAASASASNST
Mitogen-activated protein kinase 10 (Rattus norvegicus), sequence (P49187 whole entry): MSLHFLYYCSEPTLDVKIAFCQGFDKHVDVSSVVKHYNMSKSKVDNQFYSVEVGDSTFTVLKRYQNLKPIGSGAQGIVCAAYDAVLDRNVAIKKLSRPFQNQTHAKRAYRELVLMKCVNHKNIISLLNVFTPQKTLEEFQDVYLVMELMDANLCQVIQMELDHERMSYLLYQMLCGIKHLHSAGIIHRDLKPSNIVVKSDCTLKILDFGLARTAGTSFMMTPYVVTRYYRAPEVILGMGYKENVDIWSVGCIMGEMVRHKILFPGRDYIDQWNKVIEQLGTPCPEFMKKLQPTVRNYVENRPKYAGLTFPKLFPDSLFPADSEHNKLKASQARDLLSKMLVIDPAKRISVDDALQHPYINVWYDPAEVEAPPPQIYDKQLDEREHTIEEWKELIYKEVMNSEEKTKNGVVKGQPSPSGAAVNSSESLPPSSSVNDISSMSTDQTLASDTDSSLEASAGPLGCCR
Dual specificity mitogen-activated protein kinase kinase 1 (Homo sapiens), sequence (Q02750 whole entry): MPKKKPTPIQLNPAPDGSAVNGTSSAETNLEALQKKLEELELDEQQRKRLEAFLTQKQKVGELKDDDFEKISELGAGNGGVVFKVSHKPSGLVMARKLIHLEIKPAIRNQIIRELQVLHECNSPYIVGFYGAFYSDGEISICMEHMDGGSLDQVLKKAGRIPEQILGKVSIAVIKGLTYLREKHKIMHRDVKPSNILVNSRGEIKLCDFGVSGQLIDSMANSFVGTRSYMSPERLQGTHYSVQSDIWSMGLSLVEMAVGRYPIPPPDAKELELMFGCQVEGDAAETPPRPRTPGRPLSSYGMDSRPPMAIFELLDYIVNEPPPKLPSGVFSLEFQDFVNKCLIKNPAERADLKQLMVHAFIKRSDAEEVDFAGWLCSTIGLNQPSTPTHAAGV
Tyrosine-protein kinase Lck (Homo sapiens), sequence (P06239 2-509 limits assumed): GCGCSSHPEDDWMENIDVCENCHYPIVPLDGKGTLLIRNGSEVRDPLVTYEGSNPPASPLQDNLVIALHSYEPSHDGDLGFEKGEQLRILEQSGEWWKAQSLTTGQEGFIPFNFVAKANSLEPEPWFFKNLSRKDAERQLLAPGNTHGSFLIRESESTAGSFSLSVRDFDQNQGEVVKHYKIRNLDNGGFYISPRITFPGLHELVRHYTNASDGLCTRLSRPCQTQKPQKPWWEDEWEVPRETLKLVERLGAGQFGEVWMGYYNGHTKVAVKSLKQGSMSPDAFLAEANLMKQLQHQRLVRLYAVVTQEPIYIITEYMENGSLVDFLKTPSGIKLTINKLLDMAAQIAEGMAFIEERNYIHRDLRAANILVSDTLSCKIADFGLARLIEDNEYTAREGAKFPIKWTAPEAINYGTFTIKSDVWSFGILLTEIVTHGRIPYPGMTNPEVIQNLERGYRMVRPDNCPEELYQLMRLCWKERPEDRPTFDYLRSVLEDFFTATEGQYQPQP
RAC-alpha serine/threonine-protein kinase (Homo sapiens), sequence (P31749 whole entry): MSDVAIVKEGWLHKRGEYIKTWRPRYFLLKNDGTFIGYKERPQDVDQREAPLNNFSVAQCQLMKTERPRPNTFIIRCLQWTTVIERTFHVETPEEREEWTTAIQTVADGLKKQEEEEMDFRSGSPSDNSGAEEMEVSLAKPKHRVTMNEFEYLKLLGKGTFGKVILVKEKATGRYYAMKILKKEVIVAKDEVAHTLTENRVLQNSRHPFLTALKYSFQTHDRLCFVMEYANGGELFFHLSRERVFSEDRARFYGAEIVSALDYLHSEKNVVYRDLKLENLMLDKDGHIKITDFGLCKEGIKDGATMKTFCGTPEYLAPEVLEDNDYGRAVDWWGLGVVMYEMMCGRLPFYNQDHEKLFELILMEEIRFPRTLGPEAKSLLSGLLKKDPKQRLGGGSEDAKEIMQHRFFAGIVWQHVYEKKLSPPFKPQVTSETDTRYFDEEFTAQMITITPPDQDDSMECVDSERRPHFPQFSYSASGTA
Mitogen-activated protein kinase 14 (Homo sapiens), sequence (Q16539 whole entry): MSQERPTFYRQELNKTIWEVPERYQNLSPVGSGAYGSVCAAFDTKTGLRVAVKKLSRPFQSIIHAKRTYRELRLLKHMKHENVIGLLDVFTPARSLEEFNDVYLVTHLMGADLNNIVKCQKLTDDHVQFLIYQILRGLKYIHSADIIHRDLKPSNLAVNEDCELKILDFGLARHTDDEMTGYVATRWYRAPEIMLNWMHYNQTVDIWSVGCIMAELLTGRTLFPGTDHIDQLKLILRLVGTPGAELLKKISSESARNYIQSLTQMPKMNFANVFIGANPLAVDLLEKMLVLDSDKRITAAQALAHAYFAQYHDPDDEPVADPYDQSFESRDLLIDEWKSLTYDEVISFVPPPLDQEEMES

As for `c1ccc(Nc2ncnc3[nH]cnc23)cc1`, the inhibition (in general, the drop in the measured response relative to a control, in per cent) in test [1] worked out at 34%; in [2] it was 22%; in [3] it was 32%; in test [4], 19%; in test [5] it was 33%; in [6] it was 0%. For the same compound, the inhibition in [7] worked out at 0%; in test [8], 6%; in [9] it was 13%; in test [10], 11%; in test [11], 39%; in test [12], 19%. In addition, the inhibition in test [13] was found to be 48%; in test [14] it was 14%; in test [15] it was 0%.

On to `Nc1ncnc2ncn(Cc3ccc(F)cc3)c12`, for which the inhibition was 8% in test [1]; 7% in test [3]; 28% in [4]; 5% in test [5]; 4% in test [6]; 7% in [7]. Besides, the inhibition in test [8] turned out to be 14%; in test [9], 0%; in test [10], 25%; in test [11], 0%; in [12], 8%; in test [13], 6%. For the same compound, the inhibition in [14] was 0%; in [15] it was 8%.

With `Clc1ncnc2ncn(Cc3ccccc3)c12`, the inhibition in [1] stood at 7%; in [3], 0%; in test [4] it was 12%; in test [5], 1%; in [6] it was 0%; in test [7] it was 1%. Besides, the inhibition is 12% in [8]; 9% in test [9]; 11% in [10]; 0% in test [11]; 0% in [12]; 6% in test [13]. Besides, the inhibition in [14] and in test [15] was 0% each time.

`c1ccc(C[n+]2c[nH]c3ncncc32)cc1`: the inhibition in test [1] is 6%; in [3], 0%; in test [4], 10%; in test [5] it was 7%; in test [6] it was 0%; in [7] it was 4%. In addition, the inhibition stood at 18% in test [8]; 13% in test [9]; 13% in test [10]; 7% in test [11]; 4% in test [12]; 7% in test [13]. The values for the inhibition in test [14] and in test [15] were 9% and 7%, respectively.

Take `Cn1c(-c2ccc([S+](C)[O-])cc2)nc2c(Sc3ccc(F)cc3)ncnc21` (centres undefined): the inhibition stood at 44% in [1]; 4% in [3]; 4% in [4]; 0% in test [5]; 0% in test [6]; 1% in [7]. Besides, the inhibition was 15% in test [8]; 4% in test [9]; 10% in [10]; 30% in test [11]; 1% in test [12]; 0% in [13]. Further, the inhibition is 10% in [14] and 12% in test [15].

As for `Fc1ccc(Cn2cnc3ncnc(Cl)c32)cc1`, the inhibition in test [1] was determined as 17%; in test [3], 0%; in test [4], 20%; in test [5] it was 1%; in [6], 6%; in test [7], 9%. Moreover, the inhibition in test [8] was 13%; in [9], 0%; in test [10] it was 21%; in test [11], 0%; in [12], 4%; in test [13], 7%. The inhibition in [14] was 0%; in test [15], 8%.

As for `Cn1cnc2c(Nc3ccc(F)cc3)ncnc21`, the inhibition was determined as 13% in [1]; 0% in [3]; 27% in test [4]; 57% in test [5]; 5% in [6]; 6% in [7]. Besides, the inhibition in [8] turned out to be 11%; in test [9] it was 14%; in [10], 19%; in test [11], 9%; in test [12] it was 8%; in [13], 7%. Also, the inhibition in test [14] was found to be 0%; in test [15], 8%.
